Measurements: ChEMBL document CHEMBL1681705, “Optimisation of ITK inhibitors through successive iterative design cycles” (Bioorg Med Chem Lett, 2011)

What was measured:
[1] = target: Ribosomal protein S6 kinase alpha-4 (Homo sapiens) (UniProt O75676); assay: Inhibition of MSK2 at 0.1 uM; values are per cent of control
[2] = target: Epidermal growth factor receptor (Homo sapiens) (UniProt P00533); assay: Inhibition of EGFR at 1 uM; values are per cent of control
[3] = target: Serine/threonine-protein kinase MARK1 (Homo sapiens) (UniProt Q9P0L2); assay: Inhibition of MARK1 at 0.1 uM; values are per cent of control
Chain of Serine/threonine-protein kinase MARK1 (Homo sapiens) (Q9P0L2 whole entry, looked up): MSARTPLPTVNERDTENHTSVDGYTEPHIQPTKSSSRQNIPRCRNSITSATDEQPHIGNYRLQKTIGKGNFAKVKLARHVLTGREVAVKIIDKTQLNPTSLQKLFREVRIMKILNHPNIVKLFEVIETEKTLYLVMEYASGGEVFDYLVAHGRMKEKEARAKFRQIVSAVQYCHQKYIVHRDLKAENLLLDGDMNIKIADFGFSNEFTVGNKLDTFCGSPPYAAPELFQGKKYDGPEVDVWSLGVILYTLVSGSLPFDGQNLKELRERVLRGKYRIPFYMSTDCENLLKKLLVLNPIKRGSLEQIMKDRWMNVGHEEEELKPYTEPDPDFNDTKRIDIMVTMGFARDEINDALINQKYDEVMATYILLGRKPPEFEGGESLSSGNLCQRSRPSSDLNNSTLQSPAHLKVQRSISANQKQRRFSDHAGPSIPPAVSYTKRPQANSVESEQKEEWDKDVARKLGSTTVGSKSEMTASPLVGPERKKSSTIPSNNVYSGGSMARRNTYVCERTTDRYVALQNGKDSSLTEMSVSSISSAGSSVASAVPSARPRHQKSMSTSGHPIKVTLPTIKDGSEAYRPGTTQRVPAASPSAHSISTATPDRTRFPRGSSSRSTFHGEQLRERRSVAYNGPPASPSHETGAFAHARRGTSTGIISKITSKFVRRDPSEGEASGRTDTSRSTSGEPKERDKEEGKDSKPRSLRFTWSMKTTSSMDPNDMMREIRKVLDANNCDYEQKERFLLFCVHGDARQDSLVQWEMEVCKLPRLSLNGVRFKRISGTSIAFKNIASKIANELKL

[4] = target: 3-phosphoinositide-dependent protein kinase 1 (Homo sapiens) (UniProt O15530); assay: Inhibition of PDK1 at 1 uM; values are per cent of control
Chain of 3-phosphoinositide-dependent protein kinase 1 (Homo sapiens) (O15530 whole entry, looked up): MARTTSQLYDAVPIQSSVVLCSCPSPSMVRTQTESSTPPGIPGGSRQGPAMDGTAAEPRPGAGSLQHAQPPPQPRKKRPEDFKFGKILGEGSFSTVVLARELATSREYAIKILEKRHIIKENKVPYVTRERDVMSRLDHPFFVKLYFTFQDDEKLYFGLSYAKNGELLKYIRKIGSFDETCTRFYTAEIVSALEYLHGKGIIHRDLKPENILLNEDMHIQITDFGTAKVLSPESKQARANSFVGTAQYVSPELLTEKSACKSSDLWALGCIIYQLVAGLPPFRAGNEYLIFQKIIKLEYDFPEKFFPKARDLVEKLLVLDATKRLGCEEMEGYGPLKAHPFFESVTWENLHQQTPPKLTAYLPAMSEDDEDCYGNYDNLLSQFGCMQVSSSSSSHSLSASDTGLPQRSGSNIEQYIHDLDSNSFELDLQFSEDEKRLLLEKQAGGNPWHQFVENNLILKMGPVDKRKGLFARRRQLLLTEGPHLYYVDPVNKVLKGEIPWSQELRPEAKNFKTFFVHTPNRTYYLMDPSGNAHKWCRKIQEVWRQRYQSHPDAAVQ

[5] = target: T1, Serine/threonine-protein kinase TBK1 (Homo sapiens) (UniProt Q9UHD2); assay: Inhibition of TBK1 at 1 uM; values are per cent of control
T1 sequence (whole entry): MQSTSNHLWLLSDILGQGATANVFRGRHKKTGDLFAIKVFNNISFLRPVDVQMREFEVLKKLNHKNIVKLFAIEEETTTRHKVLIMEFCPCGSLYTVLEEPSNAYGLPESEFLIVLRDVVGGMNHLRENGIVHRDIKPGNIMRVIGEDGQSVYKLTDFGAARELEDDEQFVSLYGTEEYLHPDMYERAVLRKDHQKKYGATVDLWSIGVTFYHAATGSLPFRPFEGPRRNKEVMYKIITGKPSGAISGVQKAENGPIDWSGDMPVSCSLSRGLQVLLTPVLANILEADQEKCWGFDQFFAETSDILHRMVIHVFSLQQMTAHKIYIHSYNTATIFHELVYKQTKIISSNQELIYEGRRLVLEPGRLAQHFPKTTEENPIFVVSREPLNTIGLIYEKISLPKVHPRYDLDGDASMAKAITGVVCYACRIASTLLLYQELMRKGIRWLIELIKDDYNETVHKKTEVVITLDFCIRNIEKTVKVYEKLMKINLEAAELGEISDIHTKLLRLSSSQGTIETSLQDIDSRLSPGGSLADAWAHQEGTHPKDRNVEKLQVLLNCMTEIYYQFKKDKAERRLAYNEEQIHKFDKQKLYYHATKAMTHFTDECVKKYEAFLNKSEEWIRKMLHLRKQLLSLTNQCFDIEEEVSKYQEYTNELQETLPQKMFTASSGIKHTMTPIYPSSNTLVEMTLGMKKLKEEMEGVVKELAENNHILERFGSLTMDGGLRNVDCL

[6] = target: T2, Ephrin type-B receptor 2 (Homo sapiens) (UniProt P29323); assay: Inhibition of EphB2 at 1 uM; values are per cent of control
T2 sequence (whole entry): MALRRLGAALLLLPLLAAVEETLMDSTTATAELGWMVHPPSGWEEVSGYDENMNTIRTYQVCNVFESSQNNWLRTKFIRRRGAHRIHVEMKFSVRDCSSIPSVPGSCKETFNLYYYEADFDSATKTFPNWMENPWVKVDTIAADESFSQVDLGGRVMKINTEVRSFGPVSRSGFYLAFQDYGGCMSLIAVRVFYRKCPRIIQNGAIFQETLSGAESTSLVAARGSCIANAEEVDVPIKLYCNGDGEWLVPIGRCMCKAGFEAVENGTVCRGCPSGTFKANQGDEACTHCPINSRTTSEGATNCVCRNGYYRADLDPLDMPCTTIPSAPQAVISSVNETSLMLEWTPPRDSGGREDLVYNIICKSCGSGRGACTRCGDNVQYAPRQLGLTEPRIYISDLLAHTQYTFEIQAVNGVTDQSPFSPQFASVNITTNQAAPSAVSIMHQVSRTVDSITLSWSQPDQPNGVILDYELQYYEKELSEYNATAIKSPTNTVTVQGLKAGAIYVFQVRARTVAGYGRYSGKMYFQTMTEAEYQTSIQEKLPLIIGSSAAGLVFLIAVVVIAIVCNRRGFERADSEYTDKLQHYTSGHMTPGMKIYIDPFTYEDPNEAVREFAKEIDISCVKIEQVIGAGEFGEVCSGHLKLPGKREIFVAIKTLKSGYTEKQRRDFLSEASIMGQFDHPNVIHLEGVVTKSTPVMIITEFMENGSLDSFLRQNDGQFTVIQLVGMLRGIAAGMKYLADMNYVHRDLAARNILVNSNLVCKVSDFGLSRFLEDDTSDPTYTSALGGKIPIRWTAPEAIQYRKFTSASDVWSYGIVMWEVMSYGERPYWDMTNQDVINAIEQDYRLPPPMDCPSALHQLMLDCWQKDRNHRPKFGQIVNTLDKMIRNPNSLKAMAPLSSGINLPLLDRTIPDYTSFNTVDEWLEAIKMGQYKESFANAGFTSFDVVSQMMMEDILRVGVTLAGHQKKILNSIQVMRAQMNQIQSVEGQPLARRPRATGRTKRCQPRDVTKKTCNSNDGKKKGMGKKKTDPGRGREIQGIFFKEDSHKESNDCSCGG

[7] = target: Receptor-type tyrosine-protein kinase FLT3 (Homo sapiens) (UniProt P36888); assay: Inhibition of Flt3 at 1 uM; values are per cent of control
Chain of Receptor-type tyrosine-protein kinase FLT3 (Homo sapiens) (P36888 whole entry): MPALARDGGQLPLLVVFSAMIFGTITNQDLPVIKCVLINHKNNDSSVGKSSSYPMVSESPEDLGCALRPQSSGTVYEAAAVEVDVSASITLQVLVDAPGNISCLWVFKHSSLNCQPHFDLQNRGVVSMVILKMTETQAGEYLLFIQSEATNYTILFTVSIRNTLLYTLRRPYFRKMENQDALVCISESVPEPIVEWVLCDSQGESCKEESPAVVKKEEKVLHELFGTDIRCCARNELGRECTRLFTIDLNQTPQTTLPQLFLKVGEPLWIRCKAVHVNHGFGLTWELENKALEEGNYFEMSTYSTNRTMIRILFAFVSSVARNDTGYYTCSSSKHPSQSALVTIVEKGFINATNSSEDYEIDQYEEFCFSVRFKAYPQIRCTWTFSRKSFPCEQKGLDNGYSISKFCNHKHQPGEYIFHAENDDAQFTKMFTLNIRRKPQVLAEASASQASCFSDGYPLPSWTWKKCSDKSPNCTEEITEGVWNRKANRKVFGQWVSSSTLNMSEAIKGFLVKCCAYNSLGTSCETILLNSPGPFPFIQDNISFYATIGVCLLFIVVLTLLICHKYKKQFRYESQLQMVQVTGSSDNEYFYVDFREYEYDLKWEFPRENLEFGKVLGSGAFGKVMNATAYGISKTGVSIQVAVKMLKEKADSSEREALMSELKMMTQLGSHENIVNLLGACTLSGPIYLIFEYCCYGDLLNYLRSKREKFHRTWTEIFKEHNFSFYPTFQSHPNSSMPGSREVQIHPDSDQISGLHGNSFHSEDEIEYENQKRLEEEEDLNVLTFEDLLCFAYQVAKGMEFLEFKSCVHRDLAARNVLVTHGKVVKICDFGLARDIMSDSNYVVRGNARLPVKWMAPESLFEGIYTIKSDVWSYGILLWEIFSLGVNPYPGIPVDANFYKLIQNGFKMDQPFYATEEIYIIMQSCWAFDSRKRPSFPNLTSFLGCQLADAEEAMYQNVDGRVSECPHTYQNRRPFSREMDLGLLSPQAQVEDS

[8] = target: RAF proto-oncogene serine/threonine-protein kinase (Homo sapiens) (UniProt P04049); assay: Inhibition of c-RAF at 1 uM; values are per cent of control
Chain of RAF proto-oncogene serine/threonine-protein kinase (Homo sapiens) (P04049 whole entry): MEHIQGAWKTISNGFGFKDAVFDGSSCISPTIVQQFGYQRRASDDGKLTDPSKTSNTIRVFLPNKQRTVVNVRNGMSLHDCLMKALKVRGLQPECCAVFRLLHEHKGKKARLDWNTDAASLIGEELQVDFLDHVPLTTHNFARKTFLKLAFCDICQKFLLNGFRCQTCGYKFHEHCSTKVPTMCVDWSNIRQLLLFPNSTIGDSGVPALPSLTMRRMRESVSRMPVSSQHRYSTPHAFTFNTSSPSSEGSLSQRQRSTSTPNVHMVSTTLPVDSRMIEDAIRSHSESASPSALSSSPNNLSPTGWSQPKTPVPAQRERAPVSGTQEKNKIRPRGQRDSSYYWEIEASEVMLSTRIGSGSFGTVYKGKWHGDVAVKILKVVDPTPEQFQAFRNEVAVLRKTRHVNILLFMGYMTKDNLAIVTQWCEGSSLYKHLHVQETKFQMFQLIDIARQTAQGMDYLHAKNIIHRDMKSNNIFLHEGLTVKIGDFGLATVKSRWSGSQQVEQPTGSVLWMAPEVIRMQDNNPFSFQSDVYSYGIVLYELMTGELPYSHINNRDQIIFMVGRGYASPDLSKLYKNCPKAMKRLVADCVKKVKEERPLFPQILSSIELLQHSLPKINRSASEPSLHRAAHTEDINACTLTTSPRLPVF

[9] = target: Tyrosine-protein kinase HCK (Homo sapiens) (UniProt P08631); assay: Inhibition of Hck at 0.1 uM; values are per cent of control
Chain of Tyrosine-protein kinase HCK (Homo sapiens) (P08631 2-526 limits assumed): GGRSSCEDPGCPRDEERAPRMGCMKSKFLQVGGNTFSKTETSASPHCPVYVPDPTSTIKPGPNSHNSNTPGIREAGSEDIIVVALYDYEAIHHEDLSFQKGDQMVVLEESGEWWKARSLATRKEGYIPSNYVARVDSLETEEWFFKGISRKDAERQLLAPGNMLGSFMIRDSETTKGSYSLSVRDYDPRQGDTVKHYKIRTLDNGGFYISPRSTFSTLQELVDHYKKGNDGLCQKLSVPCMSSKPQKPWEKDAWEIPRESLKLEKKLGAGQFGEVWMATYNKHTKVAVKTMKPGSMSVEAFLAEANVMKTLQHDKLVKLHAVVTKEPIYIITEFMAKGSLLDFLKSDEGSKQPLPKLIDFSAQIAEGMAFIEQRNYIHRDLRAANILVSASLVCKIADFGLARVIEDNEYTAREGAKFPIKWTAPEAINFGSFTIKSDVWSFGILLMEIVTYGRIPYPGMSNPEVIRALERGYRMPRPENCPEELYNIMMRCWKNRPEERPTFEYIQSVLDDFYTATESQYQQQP

[10] = target: T3, Dual specificity mitogen-activated protein kinase kinase 6 (Homo sapiens) (UniProt P52564); assay: Inhibition of MKK6 at 0.1 uM; values are per cent of control
T3 sequence (whole entry): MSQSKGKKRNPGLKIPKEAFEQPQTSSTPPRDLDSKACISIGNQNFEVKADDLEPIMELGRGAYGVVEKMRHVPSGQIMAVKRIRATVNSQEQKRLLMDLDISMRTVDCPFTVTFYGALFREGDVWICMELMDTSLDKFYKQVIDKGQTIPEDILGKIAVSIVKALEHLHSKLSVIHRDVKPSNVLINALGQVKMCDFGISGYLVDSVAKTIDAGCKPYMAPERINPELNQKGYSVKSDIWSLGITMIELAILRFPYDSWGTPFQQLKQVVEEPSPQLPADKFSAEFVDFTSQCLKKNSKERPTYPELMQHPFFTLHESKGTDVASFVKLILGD

[11] = target: Mitogen-activated protein kinase 10 (Homo sapiens) (UniProt P53779); assay: Inhibition of JNK3 at 1 uM
Chain of Mitogen-activated protein kinase 10 (Homo sapiens) (P53779 whole entry): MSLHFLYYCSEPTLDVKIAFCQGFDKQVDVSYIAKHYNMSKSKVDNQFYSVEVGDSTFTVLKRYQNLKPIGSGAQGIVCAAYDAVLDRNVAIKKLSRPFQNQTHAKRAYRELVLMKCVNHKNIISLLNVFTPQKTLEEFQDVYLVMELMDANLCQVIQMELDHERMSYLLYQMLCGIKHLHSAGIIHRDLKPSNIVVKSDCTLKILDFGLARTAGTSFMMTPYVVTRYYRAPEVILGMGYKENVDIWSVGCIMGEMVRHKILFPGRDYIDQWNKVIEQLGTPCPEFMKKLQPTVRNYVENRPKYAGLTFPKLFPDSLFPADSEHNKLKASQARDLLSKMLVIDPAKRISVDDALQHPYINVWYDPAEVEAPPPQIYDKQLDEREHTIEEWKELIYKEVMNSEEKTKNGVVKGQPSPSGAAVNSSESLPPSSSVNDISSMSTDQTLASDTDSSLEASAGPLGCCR
Method in brief: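 Single-point profiling in a panel of 108 kinases. Each selected inhibitor was tested at two concentrations, 0.1 and 1.0 micromolar. Values are reported as inhibition at each concentration.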

Chain of Ribosomal protein S6 kinase alpha-4 (Homo sapiens) (O75676 whole entry, looked up): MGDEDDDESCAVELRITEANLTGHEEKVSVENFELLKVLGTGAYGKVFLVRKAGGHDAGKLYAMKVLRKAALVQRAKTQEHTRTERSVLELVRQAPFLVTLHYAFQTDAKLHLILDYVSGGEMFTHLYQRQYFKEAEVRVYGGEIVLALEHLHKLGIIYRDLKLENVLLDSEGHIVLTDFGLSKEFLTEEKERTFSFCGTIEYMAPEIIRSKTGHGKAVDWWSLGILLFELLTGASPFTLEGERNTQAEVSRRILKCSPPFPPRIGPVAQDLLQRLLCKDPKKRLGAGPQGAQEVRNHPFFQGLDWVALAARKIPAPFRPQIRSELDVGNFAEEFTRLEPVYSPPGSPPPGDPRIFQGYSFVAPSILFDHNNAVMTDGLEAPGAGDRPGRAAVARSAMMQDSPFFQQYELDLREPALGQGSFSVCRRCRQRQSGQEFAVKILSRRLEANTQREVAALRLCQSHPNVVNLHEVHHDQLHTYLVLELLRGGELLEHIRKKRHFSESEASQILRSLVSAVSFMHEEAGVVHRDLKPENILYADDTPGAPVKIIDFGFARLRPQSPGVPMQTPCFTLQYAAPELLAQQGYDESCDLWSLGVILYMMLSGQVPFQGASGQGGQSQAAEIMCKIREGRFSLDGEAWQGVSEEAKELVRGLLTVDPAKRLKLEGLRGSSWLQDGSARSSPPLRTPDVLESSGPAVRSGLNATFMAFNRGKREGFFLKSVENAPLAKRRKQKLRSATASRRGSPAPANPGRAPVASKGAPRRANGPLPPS

| residual activity [1] [%] | residual activity [2] [%] | residual activity [3] [%] | residual activity [4] [%] | residual activity [5] [%] | residual activity [6] [%] | residual activity [7] [%] | residual activity [8] [%] | residual activity [9] [%] | residual activity [10] [%] | inhibition [11] [%] | SMILES |
| --- | --- | --- | --- | --- | --- | --- | --- | --- | --- | --- | --- |
| 106 | -8 | 53 | 40 | 9 | 75 | 0 | 90 | 61 | 90 | 91 | Cc1ccc2cc(-c3n[nH]c4ccc(NC5CCN(Cc6ccccc6)CC5)cc34)[nH]c2c1 |
| 39 | 99 | 5 | 10 | 2 | 74 | 10 | 90 | 15 | 57 | 36 | Cc1ccc2cc(-c3n[nH]c4ccc(NC5CCNC5)cc34)[nH]c2c1 (configuration not stated) |
